Data set [1] deals with CC(C)[C@H](NC(=O)[C@H](CCC(=O)O)NC(=O)[C@H](CCC(=O)O)NC(=O)[C@@H](NC(=O)[C@H](CCC(=O)O)NC(=O)[C@H](CC(=O)O)NC(=O)[C@H](CC(=O)O)NC(=O)[C@@H](N)CCC(=O)O)[C@@H](C)c1ccc(O)cc1)C(=O)O. Kind of data set: (§1) Affinity towards tyrosine kinase Syk. Put shortly: (§2)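 Syk purified from rat spleen (1 unit = 1 pmol phosphate/min to polyGlu4Tyr at 0.1 mg/mL). Kinetic assays at 30 °C in 50 mM Tris/HCl pH 7.5, 5 mM MnCl2, 20 µM [γ33P]ATP, 10 units enzyme, varied peptide substrate. Stopped with 1 N HCl, heated to hydrolyse ATP, Pi removed as phosphomolybdic complex; aqueous phosphopeptide counted by scintillation; Km derived.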

Data set [2] concerns CC(C)[C@H](NC(=O)[C@H](CCC(=O)O)NC(=O)[C@H](CCC(=O)O)NC(=O)[C@@H]1Cc2cc(O)ccc2CN1C(=O)[C@H](CCC(=O)O)NC(=O)[C@H](CC(=O)O)NC(=O)[C@H](CC(=O)O)NC(=O)[C@@H](N)CCC(=O)O)C(=O)O. The data set is described as §1. Put shortly:
as §2

The subject of data set [3] is CC(C)[C@H](NC(=O)[C@H](CCC(=O)O)NC(=O)[C@H](CCC(=O)O)NC(=O)[C@@]1(NC(=O)[C@H](CCC(=O)O)NC(=O)[C@H](CC(=O)O)NC(=O)[C@H](CC(=O)O)NC(=O)[C@@H](N)CCC(=O)O)CCc2cc(O)ccc2C1)C(=O)O. Described as §1. Summed up: as §2
Data set [4] relates to CC(C)[C@H](NC(=O)[C@H](CCC(=O)O)NC(=O)[C@H](CCC(=O)O)NC(=O)[C@@]1(NC(=O)[C@H](CCC(=O)O)NC(=O)[C@H](CC(=O)O)NC(=O)[C@H](CC(=O)O)NC(=O)[C@@H](N)CCC(=O)O)Cc2ccc(O)cc2C1)C(=O)O. The description is as §1. Put shortly: as §2
The test system of data set [5] is CC(C)[C@H](NC(=O)[C@H](CCC(=O)O)NC(=O)[C@H](CCC(=O)O)NC(=O)[C@H](Cc1ccc(O)cc1)NC(=O)[C@H](CCC(=O)O)NC(=O)[C@H](CC(=O)O)NC(=O)[C@H](CC(=O)O)NC(=O)[C@@H](N)CCC(=O)O)C(=O)O. The description is as §1. Summed up:
as §2

The test system of data set [6] is CC(C)[C@H](NC(=O)[C@H](CCC(=O)O)NC(=O)[C@H](CCC(=O)O)NC(=O)[C@H](Cc1cccc(O)c1)NC(=O)[C@H](CCC(=O)O)NC(=O)[C@H](CC(=O)O)NC(=O)[C@H](CC(=O)O)NC(=O)[C@@H](N)CCC(=O)O)C(=O)O. The data set is described as §1. Put shortly:
as §2

For data set [7], the system named is CC(C)[C@H](NC(=O)[C@H](CCC(=O)O)NC(=O)[C@H](CCC(=O)O)NC(=O)[C@H](NC(=O)[C@H](CCC(=O)O)NC(=O)[C@H](CC(=O)O)NC(=O)[C@H](CC(=O)O)NC(=O)[C@@H](N)CCC(=O)O)[C@@H](C)c1ccc(O)cc1)C(=O)O. The data set is described as §1. Summed up:
as §2

Data set [8] has as its system CC(C)[C@H](NC(=O)[C@H](CCC(=O)O)NC(=O)[C@H](CCC(=O)O)NC(=O)[C@H]1Cc2cc(O)ccc2CN1C(=O)[C@H](CCC(=O)O)NC(=O)[C@H](CC(=O)O)NC(=O)[C@H](CC(=O)O)NC(=O)[C@@H](N)CCC(=O)O)C(=O)O. Described as §1. Summed up:
as §2

Data set [9] relates to CC(C)[C@H](NC(=O)[C@H](CCC(=O)O)NC(=O)[C@H](CCC(=O)O)NC(=O)[C@](C)(Cc1ccc(O)cc1)NC(=O)[C@H](CCC(=O)O)NC(=O)[C@H](CC(=O)O)NC(=O)[C@H](CC(=O)O)NC(=O)[C@@H](N)CCC(=O)O)C(=O)O. The description is as §1. Put shortly:
as §2

The subject of data set [10] is CC(C)[C@H](NC(=O)[C@H](CCC(=O)O)NC(=O)[C@H](CCC(=O)O)NC(=O)[C@]1(NC(=O)[C@H](CCC(=O)O)NC(=O)[C@H](CC(=O)O)NC(=O)[C@H](CC(=O)O)NC(=O)[C@@H](N)CCC(=O)O)CCc2cc(O)ccc2C1)C(=O)O. Described as §1. Summed up: as §2
Data set [11] deals with CC(C)[C@H](NC(=O)[C@H](CCC(=O)O)NC(=O)[C@H](CCC(=O)O)NC(=O)[C@]1(NC(=O)[C@H](CCC(=O)O)NC(=O)[C@H](CC(=O)O)NC(=O)[C@H](CC(=O)O)NC(=O)[C@@H](N)CCC(=O)O)Cc2ccc(O)cc2C1)C(=O)O. The description is as §1. Summed up: as §2

The record followed here is ChEMBL document CHEMBL1138194, “Spatial conformation and topography of the tyrosine aromatic ring in substrate recognition by protein tyrosine kinases” (J Med Chem, 2006).

Regarding “Tyrosine-protein kinase SYK (Homo sapiens) (from UniProt P43405)”, the Michaelis constant (Km) worked out at 6.5 µM in data set [1]; 124 µM in [2]; 3.6 µM in data set [3]; 146 µM in [4]; 3.6 µM in data set [5]; 5.5 µM in data set [6]. In addition, the Michaelis-Menten constant (Km) worked out at 63.2 µM in data set [7]; 136 µM in data set [8]; 87.7 µM in [9]; 98 µM in data set [10]; 17.3 µM in data set [11].

In general, Km refers to the substrate concentration at which the rate is half of its maximum.
